Published values pooled from the literature.
Compare with care: the assays were run in different laboratories.
CHRM1: Muscarinic acetylcholine receptor M1 (CHRM1, Homo sapiens, UniProt P11229)
CDK3: Cyclin-dependent kinase 3 (CDK3, Homo sapiens, UniProt Q00526)
CSNK1A1L: Casein kinase I isoform alpha-like (CSNK1A1L, Homo sapiens, UniProt Q8N752)

The inhibition of Cc1cc(O)c(-c2ccc([C@@H](C)CN(C)C)cc2)c2c1[nH]c(=O)c1sccc12 is reported as -3.37% (Serine/threonine-protein kinase Sgk1 (SGK1, Homo sapiens, UniProt O00141); enzyme activity, inhibitor; 0.1 µM).
For CCN1/C(=C/C(C)=O)Sc2ccc(F)cc21, the inhibition was 4.3% (Prostaglandin E2 receptor EP2 subtype (PTGER2, Homo sapiens, UniProt P43116); ligand displacement, radioligand; 10 µM).
For Cc1cc(F)cc2c(CCC(=O)N[C@@H]3C(=O)NC[C@H]3O)c(-c3ccc(F)cc3)[nH]c12, the inhibition was 14% (CHRM1; cell-free assay; 10 µM).
Cc1cc(S(=O)(=O)N[C@H]2CC[C@H](CN3CCN(c4ccc(C5CCC(=O)NC5=O)cc4F)CC3)CC2)ccc1Nc1ncc(C(F)(F)F)c(N2CCC[C@](C)(O)C2)n1 (some centres unmarked) gave a remaining binding of 63% (CDK3; binding, competition with immobilised ligand; 1 µM).
For CNC(=O)COc1cc2cc(Nc3nc(N4CCC(C(=O)N(C)C)CC4)ncc3Cl)cc(OC)c2n(C)c1=O, the inhibition was greater than 90% (B-cell lymphoma 6 protein (BCL6, Homo sapiens, UniProt P41182); target engagement in cells, BRET; HEK-293T; 1 µM).
For NC/C(=C\F)COc1cccc(Cn2c(=S)[nH]c(=O)c3[nH]cnc32)c1, the inhibition was less than 50% (CHRM1; ligand displacement, radioligand; 10 µM).
For CNS(=O)(=O)c1ccc(Nc2ncc(C(F)(F)F)c(N3CCC[C@](C)(O)C3)n2)c(C)c1, the remaining binding was 49% (CDK3; binding, competition with immobilised ligand; 1 µM).
For C#Cc1cc(-c2cc(Nc3nc(N[C@@H](C)c4ccc(F)cn4)ncc3Cl)n[nH]2)ccc1C=O, the inhibition was 89.1% (Tyrosine-protein kinase JAK1 (JAK1, Homo sapiens, UniProt P23458); enzyme activity, inhibitor; 0.2 µM).
CCCCC(=O)Nc1ccc(-c2ccc3ncn(CCC)c(=O)c3c2)cn1 gave a remaining binding of 99% (CSNK1A1L; binding, competition with immobilised ligand; 0.5 µM).
COc1ccc2oc(-c3ccc4nc(N)oc4c3)c/c(=N\c3ccccc3NC(=O)CCN)c2c1 gave a remaining binding of 91% (Tyrosine-protein kinase ABL1 (Abl1, Mus musculus, UniProt P00520); binding; 1 µM).
C1=C/COCc2cc(ccc2OCCN2CCCC2)Nc2nccc(n2)-c2cccc(c2)COC/1 gave a remaining binding of 99% (CSNK1A1L; binding; 0.1 µM).
